# Measurements from ChEMBL document CHEMBL4725345, “DFG-1 Residue Controls Inhibitor Binding Mode and Affinity, Providing a Basis for Rational Design of Kinase Inhibitor Selectivity” (J Med Chem, 2020).
# What was measured:
# [1] = target: Dual specificity protein kinase CLK2 (Homo sapiens) (UniProt P49760); settings: dose 10.0 µM, time 10.0 min
# Homo sapiens [2] = species on record: Homo sapiens; test: Binding affinity to CLK1 V324A mutant (unknown origin) assessed as change in melting temperature at 10 uM incubated for 10 mins using SYPRO orange dye by RT-PCR-based fluorescence assay
# Summary of the method: (§1)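 Recombinant kinase domain at 2 μM in 10 mM HEPES pH 7.5, 500 mM NaCl, mixed with 10 μM inhibitor for 10 min at room temperature; SYPRO orange added at 1:1000; temperature-dependent unfolding fluorescence read on a real-time PCR instrument; Tm shift derived by a previously described method.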
# [3] = target: T1, Dual specificity protein kinase CLK3 (Homo sapiens, UniProt P49761); settings: dose 10.0 µM, time 10.0 min
# Target sequence in this assay (P49761 whole entry, looked up): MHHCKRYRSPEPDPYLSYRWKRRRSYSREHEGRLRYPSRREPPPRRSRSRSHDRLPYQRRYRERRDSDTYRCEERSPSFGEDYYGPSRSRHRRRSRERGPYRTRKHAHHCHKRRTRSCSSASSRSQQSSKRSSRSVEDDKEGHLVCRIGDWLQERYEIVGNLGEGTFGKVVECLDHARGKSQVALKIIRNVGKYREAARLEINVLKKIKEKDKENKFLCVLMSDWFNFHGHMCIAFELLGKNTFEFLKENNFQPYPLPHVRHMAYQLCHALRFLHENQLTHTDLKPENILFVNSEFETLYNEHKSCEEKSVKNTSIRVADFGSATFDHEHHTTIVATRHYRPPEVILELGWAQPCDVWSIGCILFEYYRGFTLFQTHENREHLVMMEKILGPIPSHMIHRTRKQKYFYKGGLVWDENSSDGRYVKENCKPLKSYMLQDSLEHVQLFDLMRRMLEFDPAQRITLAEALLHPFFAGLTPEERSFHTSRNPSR
# [4] = target: T2, Dual specificity protein kinase CLK4 (Homo sapiens, UniProt Q9HAZ1); settings: dose 10.0 µM, time 10.0 min
# Target sequence in this assay (Q9HAZ1 whole entry, looked up): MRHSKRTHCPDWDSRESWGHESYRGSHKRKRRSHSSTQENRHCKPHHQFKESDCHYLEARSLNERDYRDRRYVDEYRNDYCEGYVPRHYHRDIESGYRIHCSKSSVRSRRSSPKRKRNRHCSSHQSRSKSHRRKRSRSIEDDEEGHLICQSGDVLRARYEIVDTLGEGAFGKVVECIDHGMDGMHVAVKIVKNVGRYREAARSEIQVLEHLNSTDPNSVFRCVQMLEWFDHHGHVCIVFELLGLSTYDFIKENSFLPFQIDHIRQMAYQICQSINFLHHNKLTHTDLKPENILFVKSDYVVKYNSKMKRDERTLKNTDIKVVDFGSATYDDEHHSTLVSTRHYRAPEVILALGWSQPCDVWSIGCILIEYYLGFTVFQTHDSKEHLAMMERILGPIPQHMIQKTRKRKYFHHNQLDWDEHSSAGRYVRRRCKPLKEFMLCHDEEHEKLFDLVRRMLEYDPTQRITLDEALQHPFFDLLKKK
# [5] = target: T3, Dual specificity protein kinase CLK1 (Homo sapiens, UniProt P49759); settings: dose 10.0 µM, time 10.0 min
# Target sequence in this assay (P49759 whole entry, looked up): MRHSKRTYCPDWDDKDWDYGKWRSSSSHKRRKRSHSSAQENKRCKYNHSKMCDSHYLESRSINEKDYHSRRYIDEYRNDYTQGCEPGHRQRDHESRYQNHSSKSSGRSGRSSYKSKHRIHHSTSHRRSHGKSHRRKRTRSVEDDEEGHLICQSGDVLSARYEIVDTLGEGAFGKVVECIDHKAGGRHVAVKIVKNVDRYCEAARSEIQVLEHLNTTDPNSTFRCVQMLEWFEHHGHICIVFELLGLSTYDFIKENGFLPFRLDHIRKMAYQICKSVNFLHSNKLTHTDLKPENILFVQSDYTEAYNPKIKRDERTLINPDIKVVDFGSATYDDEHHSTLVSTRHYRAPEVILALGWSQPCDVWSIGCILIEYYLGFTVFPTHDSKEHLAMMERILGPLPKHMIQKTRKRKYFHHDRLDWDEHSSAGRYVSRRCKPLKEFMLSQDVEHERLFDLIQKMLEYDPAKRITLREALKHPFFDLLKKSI
# Homo sapiens [6] = species on record: Homo sapiens; test: Binding affinity to CLK3 A319V mutant (unknown origin) assessed as change in melting temperature at 10 uM incubated for 10 mins using SYPRO orange dye by RT-PCR-based fluorescence assay
# Summary of the method: as §1
# Homo sapiens [7] = species on record: Homo sapiens; test: Selectivity ratio of Ki for CLK1 V324A mutant (unknown origin) expressed in HEK293 cells to Ki for wild type CLK1 (unknown origin); assay type: cell-based
# Summary of the method: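 Full-length CLK1 wild type and V324A, NanoLuc-fused (N-terminal for WT, C-terminal for mutant), transfected into HEK293T cells and expressed for 20 h at 37 °C, 5% CO2. Cells in Opti-MEM were incubated 2 h with serially varied inhibitor plus 1 μM Tracer K5. BRET was read at 450/610 nm, and mBU was fitted to give IC50. […] Biological duplicates; mutant/WT Ki ratio.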
# [8] = target: Serine/threonine-protein kinase 17A (Homo sapiens) (UniProt Q9UEE5); test: Binding affinity to DRAK1 (unknown origin) assessed as change in melting temperature at 10 uM incubated for 10 mins using SYPRO orange dye by RT-PCR-based fluorescence assay
# Chain of Serine/threonine-protein kinase 17A (Homo sapiens) (Q9UEE5 whole entry): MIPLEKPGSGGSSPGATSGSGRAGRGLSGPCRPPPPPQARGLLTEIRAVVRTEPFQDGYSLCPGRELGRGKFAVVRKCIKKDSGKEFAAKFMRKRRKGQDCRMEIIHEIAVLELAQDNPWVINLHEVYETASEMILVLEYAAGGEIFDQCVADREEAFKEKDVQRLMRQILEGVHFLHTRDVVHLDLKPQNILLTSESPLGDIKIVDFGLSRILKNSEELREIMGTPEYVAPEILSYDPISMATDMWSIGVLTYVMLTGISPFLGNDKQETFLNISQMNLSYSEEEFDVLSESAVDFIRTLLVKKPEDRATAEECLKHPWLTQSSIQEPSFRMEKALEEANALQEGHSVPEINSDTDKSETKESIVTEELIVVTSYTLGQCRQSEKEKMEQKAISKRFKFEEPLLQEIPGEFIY
# Summary of the method: as §1
# [9] = target: Casein kinase II subunit alpha' (Homo sapiens) (UniProt P19784); test: Binding affinity to CK2A2 (unknown origin) assessed as change in melting temperature at 10 uM incubated for 10 mins using SYPRO orange dye by RT-PCR-based fluorescence assay
# Chain of Casein kinase II subunit alpha' (Homo sapiens) (P19784 whole entry, looked up): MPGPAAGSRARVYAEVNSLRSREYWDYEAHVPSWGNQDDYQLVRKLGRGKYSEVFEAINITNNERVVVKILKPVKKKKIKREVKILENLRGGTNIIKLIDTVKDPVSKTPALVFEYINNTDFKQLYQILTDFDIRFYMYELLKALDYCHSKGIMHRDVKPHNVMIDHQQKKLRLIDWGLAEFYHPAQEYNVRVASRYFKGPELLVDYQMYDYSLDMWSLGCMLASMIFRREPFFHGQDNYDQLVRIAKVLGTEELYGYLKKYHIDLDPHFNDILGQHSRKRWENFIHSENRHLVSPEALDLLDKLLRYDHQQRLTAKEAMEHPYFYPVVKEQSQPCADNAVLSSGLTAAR
# Summary of the method: as §1
# [10] = target: T1, Dual specificity protein kinase CLK3; test: Inhibition of recombinant CLK3 (unknown origin) using Ac-ERMRPRKRQGSVdP(Sox)G-NH2 as substrate after 5 mins by Omnia Kinase Assay
# Target sequence in this assay (P49761 whole entry): as the sequence (P49761 whole entry, looked up) above
# [11] = target: Serine/threonine-protein kinase 33 (Homo sapiens) (UniProt Q9BYT3); test: Binding affinity to STK33 (unknown origin) assessed as change in melting temperature at 10 uM incubated for 10 mins using SYPRO orange dye by RT-PCR-based fluorescence assay
# Summary of the method: as §1
# [12] = target: cGMP-dependent protein kinase 1 (Homo sapiens) (UniProt Q13976); settings: dose 10.0 µM, time 10.0 min
# [13] = target: T4, Serine/threonine-protein kinase haspin (Homo sapiens) (UniProt Q8TF76); test: Binding affinity to haspin (unknown origin) assessed as change in melting temperature at 10 uM incubated for 10 mins using SYPRO orange dye by RT-PCR-based fluorescence assay
# T4 sequence (whole entry): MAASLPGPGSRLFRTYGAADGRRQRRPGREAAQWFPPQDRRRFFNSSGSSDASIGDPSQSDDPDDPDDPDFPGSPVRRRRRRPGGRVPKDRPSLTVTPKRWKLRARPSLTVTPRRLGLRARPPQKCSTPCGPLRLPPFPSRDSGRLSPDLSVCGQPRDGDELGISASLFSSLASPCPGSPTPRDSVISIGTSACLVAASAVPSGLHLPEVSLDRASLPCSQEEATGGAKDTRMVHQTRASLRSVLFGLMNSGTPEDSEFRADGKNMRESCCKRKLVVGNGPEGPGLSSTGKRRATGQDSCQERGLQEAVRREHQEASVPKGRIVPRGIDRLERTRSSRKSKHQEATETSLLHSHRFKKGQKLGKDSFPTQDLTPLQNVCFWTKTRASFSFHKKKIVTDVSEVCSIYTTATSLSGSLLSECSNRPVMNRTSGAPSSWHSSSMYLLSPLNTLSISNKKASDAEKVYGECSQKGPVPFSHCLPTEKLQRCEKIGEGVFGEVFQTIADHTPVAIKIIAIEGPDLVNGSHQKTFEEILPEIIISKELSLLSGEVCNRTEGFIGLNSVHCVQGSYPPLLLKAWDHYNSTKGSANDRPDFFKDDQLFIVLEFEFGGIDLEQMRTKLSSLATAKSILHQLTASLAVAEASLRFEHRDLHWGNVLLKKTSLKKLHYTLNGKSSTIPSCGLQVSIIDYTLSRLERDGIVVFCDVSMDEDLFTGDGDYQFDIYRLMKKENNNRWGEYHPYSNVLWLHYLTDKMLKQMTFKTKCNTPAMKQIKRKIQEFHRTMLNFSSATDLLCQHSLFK
# Summary of the method: as §1
# [14] = Inhibition of CLK1 V324A mutant (unknown origin) expressed in HEK293 cells incubated for 2 hrs followed by NanoBRET NanoGlo Substrate addition by NanoBRET assay; assay type: cell-based, Homo sapiens
# [15] = target: Tyrosine-protein kinase Fes/Fps (Homo sapiens) (UniProt P07332); test: Binding affinity to FES (unknown origin) assessed as change in melting temperature at 10 uM incubated for 10 mins using SYPRO orange dye by RT-PCR-based fluorescence assay
# Summary of the method: as §1
# [16] = target: T3, Dual specificity protein kinase CLK1; test: Inhibition of full length wild type CLK1 (unknown origin) expressed in HEK293 cells incubated for 2 hrs followed by NanoBRET NanoGlo Substrate addition by NanoBRET assay; assay type: cell-based
# Target sequence in this assay (P49759 whole entry): as the sequence (P49759 whole entry, looked up) above
# [17] = target: cAMP-dependent protein kinase catalytic subunit PRKX (Homo sapiens) (UniProt P51817); test: Binding affinity to PRKX (unknown origin) assessed as change in melting temperature at 10 uM incubated for 10 mins using SYPRO orange dye by RT-PCR-based fluorescence assay
# Chain of cAMP-dependent protein kinase catalytic subunit PRKX (Homo sapiens) (P51817 whole entry): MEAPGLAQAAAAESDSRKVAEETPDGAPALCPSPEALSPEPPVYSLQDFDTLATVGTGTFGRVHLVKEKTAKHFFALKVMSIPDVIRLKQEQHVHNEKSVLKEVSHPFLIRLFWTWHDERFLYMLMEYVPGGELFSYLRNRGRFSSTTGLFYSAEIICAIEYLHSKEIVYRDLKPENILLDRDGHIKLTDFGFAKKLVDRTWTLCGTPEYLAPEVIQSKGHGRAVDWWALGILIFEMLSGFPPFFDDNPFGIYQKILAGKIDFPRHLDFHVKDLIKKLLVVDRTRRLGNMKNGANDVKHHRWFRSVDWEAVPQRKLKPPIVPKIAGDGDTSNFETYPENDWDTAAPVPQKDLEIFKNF
# Summary of the method: as §1
# [18] = Inhibition of recombinant CLK3 A319V mutant (unknown origin) using Ac-ERMRPRKRQGSVdP(Sox)G-NH2 as substrate after 5 mins by Omnia Kinase Assay; set-up: species or system Homo sapiens
# [19] = target: T5, Dual specificity tyrosine-phosphorylation-regulated kinase 2 (Homo sapiens) (UniProt Q92630); test: Binding affinity to DYRK2 (unknown origin) assessed as change in melting temperature at 10 uM incubated for 10 mins using SYPRO orange dye by RT-PCR-based fluorescence assay
# T5 sequence (whole entry): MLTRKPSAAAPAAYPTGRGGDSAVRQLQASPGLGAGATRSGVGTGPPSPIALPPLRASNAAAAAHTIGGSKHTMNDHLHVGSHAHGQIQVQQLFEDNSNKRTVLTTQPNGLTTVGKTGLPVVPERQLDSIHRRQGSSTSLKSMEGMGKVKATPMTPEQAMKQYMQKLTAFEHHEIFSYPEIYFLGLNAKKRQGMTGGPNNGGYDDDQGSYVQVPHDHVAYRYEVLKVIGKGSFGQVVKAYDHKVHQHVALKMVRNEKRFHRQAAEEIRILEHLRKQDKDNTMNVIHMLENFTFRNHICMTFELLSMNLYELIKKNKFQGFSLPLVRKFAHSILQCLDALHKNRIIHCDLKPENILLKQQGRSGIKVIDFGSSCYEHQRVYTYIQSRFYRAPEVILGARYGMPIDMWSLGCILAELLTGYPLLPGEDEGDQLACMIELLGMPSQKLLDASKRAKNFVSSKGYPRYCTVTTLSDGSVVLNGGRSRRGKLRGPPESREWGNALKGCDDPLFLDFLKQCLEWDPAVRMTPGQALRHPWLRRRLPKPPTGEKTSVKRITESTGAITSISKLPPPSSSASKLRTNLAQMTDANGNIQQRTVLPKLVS
# Summary of the method: as §1
# [20] = target: T6, Dual specificity tyrosine-phosphorylation-regulated kinase 1A (Homo sapiens, UniProt Q13627); settings: dose 10.0 µM, time 10.0 min
# [21] = target: Casein kinase I isoform epsilon (Homo sapiens) (UniProt P49674); test: Binding affinity to CSNK1E (unknown origin) assessed as change in melting temperature at 10 uM incubated for 10 mins using SYPRO orange dye by RT-PCR-based fluorescence assay
# Summary of the method: as §1
# [22] = target: Serine/threonine-protein kinase pim-1 (Homo sapiens) (UniProt P11309); test: Binding affinity to PIM1 (unknown origin) assessed as change in melting temperature at 10 uM incubated for 10 mins using SYPRO orange dye by RT-PCR-based fluorescence assay
# [23] = target: Serine/threonine-protein kinase pim-3 (Homo sapiens) (UniProt Q86V86); test: Binding affinity to PIM3 (unknown origin) assessed as change in melting temperature at 10 uM incubated for 10 mins using SYPRO orange dye by RT-PCR-based fluorescence assay
# Summary of the method: as §1
# [24] = target: Serine/threonine-protein kinase 17B (Homo sapiens) (UniProt O94768); test: Binding affinity to DRAK2 (unknown origin) assessed as change in melting temperature at 10 uM incubated for 10 mins using SYPRO orange dye by RT-PCR-based fluorescence assay
# Summary of the method: as §1
# [25] = target: T2, Dual specificity protein kinase CLK4; test: Inhibition of human CLK4 by radiometric assay
# [26] = target: Homeodomain-interacting protein kinase 2 (Homo sapiens, UniProt Q9H2X6); test: Inhibition of human HIPK2 by radiometric assay
# [27] = target: T4, Serine/threonine-protein kinase haspin (Homo sapiens); test: Inhibition of human Haspin assessed as residual activity at 1 uM relative to control
# [28] = target: Glycogen synthase kinase-3 beta (Homo sapiens) (UniProt P49841); test: Inhibition of human GSK3B assessed as residual activity at 1 uM relative to control
# [29] = target: Interleukin-1 receptor-associated kinase 4 (Homo sapiens) (UniProt Q9NWZ3); test: Inhibition of human IRAK4 assessed as residual activity at 1 uM relative to control
# Chain of Interleukin-1 receptor-associated kinase 4 (Homo sapiens) (Q9NWZ3 whole entry): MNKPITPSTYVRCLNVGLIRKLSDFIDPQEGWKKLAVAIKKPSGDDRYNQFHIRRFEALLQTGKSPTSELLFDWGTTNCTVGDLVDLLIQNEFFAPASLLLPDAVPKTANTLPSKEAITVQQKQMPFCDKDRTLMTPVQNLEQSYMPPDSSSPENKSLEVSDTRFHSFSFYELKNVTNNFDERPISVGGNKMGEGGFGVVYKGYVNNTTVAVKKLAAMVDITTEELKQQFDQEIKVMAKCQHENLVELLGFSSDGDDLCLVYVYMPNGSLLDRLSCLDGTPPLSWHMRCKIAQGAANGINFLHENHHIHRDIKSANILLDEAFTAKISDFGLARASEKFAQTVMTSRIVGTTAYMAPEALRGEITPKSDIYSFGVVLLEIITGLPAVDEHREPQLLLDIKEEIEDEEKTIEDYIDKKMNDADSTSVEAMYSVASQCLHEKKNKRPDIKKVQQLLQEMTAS
# [30] = target: Dual specificity tyrosine-phosphorylation-regulated kinase 2 (Homo sapiens, UniProt Q92630); test: Inhibition of human DYRK2 by radiometric assay
# [31] = target: High affinity nerve growth factor receptor (Homo sapiens) (UniProt P04629); test: Inhibition of human TrkA assessed as residual activity at 1 uM relative to control
# [32] = target: Homeodomain-interacting protein kinase 1 (Homo sapiens, UniProt Q86Z02); test: Inhibition of human HIPK1 by radiometric assay
# [33] = target: T6, Dual specificity tyrosine-phosphorylation-regulated kinase 1A; test: Inhibition of DYRK1A (unknown origin) by radiometric assay
# [34] = target: Homeodomain-interacting protein kinase 3 (Homo sapiens, UniProt Q9H422); test: Inhibition of human HIPK3 by radiometric assay
# Chain of Dual specificity protein kinase CLK2 (Homo sapiens) (P49760 whole entry, looked up): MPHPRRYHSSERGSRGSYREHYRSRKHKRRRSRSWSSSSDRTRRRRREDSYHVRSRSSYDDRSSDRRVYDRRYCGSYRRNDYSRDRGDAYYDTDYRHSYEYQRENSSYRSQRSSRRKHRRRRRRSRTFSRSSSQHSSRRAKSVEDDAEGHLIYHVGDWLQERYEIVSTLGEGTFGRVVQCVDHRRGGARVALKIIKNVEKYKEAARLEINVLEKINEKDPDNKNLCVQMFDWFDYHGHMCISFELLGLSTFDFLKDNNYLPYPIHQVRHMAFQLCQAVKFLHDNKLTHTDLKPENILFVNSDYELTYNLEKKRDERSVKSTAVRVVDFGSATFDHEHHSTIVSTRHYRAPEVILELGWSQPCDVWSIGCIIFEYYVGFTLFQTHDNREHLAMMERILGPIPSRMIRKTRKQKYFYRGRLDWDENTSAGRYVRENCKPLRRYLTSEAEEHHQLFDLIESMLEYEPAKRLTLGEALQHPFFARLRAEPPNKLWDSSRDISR
smiles,measurement,setting,value
COC(=N)c1nc2ccc3ncnc(Nc4ccc(OC)cc4F)c3c2s1,ΔTm,[1],7 °C
same,ΔTm,Homo sapiens [2],3.8 °C
same,ΔTm,[3],3.4 °C
same,ΔTm,[4],9.6 °C
same,ΔTm,[5],10.3 °C
same,ΔTm,Homo sapiens [6],9.2 °C
CCOC(=O)c1c(/C(C#N)=C/N)c2ccc(Cl)c(Cl)c2n1C,Ratio Ki,Homo sapiens [7],9
CCOc1ccc2c(-c3ccnc(Nc4cc(OC)cc(C(F)(F)F)c4)n3)cnn2n1,ΔTm,[1],8.4 °C
same,Ratio Ki,Homo sapiens [7],9
same,ΔTm,Homo sapiens [2],2.5 °C
same,ΔTm,[3],2 °C
same,ΔTm,[4],9 °C
same,ΔTm,[5],9 °C
same,ΔTm,Homo sapiens [6],5.5 °C
O=C1NCc2ccc3c(-c4cccc(Cl)c4)c[nH]c3c21,ΔTm,[1],4.9 °C
same,ΔTm,[3],2.3 °C
same,ΔTm,[4],10.1 °C
same,ΔTm,[5],9.8 °C
Cn1c2c(c3ccc(Cl)c(Cl)c31)C(C#N)C1(CCNCC1)NC2=O (stereo unspecified),ΔTm,[8],> 4 °C
same,ΔTm,[9],> 4 °C
same,Ki,[10],26.9 µM
same,ΔTm,[1],3.5 °C
same,ΔTm,[11],> 4 °C
same,Ratio Ki,Homo sapiens [7],20.6
same,ΔTm,[3],1.4 °C
same,ΔTm,[12],> 6 °C
same,ΔTm,[13],> 4 °C
same,ΔTm,[4],> 4 °C
same,Ki,[14],2810 nM
same,ΔTm,[15],> 4 °C
same,Ki,[16],140 nM
same,ΔTm,[17],> 4 °C
same,Ki,[18],850 nM
Cn1cc(-c2ccc3occ(-c4cccc(Oc5ccccc5)c4)c3n2)cn1,ΔTm,[1],8.3 °C
same,ΔTm,[3],4.8 °C
same,ΔTm,[5],12.3 °C
CCN1/C(=C\C(C)=O)Sc2ccc(OC)cc21,ΔTm,[19],> 6 °C
same,ΔTm,[1],> 4 °C
same,ΔTm,[20],> 6 °C
same,ΔTm,[21],> 4 °C
same,ΔTm,[3],3 °C
same,ΔTm,[22],> 4 °C
same,ΔTm,[4],> 6 °C
same,ΔTm,[23],> 4 °C
same,ΔTm,[5],> 6 °C
same,Ki,[18],320 nM
Nc1nccc(-c2ccc3noc(-c4ccc(Cl)cc4)c3c2)n1,ΔTm,[19],> 6 °C
same,ΔTm,[1],> 6 °C
same,ΔTm,[23],> 4 °C
same,ΔTm,[5],> 6 °C
same,ΔTm,[24],> 6 °C
Cn1cc(-c2ccc3occ(-c4cccc(-c5ccncc5)c4)c3n2)cn1,IC50,[25],12 nM
same,IC50,[26],29 nM
same,Activity,[27],< 50%
same,Activity,[28],< 50%
same,Activity,[29],< 50%
same,IC50,[30],1310 nM
same,Activity,[31],< 50%
same,IC50,[32],187 nM
same,IC50,[33],213 nM
same,IC50,[34],159 nM
